Rows were chosen to be rich in hits. Some 2.5% of all compounds tested hit in one or more screens of this group.
SENP7 block = inhibitors of human SENP7 protease; actives 1.5% (n = 330,000); Q9BQF6; recombinant SENP7, Z-RLRGG-aminoluciferin luminescence, 40 min; inhibition, % at 5 µM;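 active = inhibition above about 50% at the single test dose, limit read from the data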;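 note: plate controls were DMSO with enzyme for no effect and no enzyme buffer wells for full effect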
SENP8 block-1 = inhibitors of human SENP8 protease | actives 0.64% (n = 360,000) | Q96LD8 | AID 602440 | inhibition, % at 20 µM | recombinant SENP8, Nedd8 substrate fluorescence; in the data active = inhibition mostly above about 40%, no sharp cut-off; inactive = mostly below about 27%
SENP1 inh = inhibitors of human SENP1 SUMO protease catalytic domain | recombinant SENP1 catalytic domain, CyPet-SUMO1-YPet FRET cleavage | Q9P0U3 | actives 0.21% (n = 360,000) | inhibition, % at 10 µM;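 active = inhibition at least 30% at 10 µM, raw YFP signal under a set limit, fluorescence ratio 0.5 to 1.5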;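 note: 0% = enzyme with DMSO and 100% = no enzyme wells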
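Test system: hSENP1 catalytic domain, recombinant; Amount: 20 pM final SENP1 enzyme; Medium: Tris pH 8 buffer plus EDTA, NaCl, BME, BSA, NP40, catalase; Schedule: 50 min enzyme reaction, room temperature, light-protected; Technique: FRET fluorescence in CFP and YFP emission channels; Controls: no-enzyme wells low, DMSO-plus-enzyme wells high control.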
SENP6 block = blocks the human protease SENP6. Q9GZR1. Recombinant SENP6 catalytic domain, aminoluciferin luminescence. inhibition, % at 10 µM. actives 1.8% (n = 330,000). AID 2599;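 active = inhibition above about 50% at the single tested dose, limit read from the data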;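 note: plate controls were DMSO wells with enzyme for no effect and DMSO wells lacking enzyme for full effect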
Target sequence (Q9GZR1 628-1112 limits assumed): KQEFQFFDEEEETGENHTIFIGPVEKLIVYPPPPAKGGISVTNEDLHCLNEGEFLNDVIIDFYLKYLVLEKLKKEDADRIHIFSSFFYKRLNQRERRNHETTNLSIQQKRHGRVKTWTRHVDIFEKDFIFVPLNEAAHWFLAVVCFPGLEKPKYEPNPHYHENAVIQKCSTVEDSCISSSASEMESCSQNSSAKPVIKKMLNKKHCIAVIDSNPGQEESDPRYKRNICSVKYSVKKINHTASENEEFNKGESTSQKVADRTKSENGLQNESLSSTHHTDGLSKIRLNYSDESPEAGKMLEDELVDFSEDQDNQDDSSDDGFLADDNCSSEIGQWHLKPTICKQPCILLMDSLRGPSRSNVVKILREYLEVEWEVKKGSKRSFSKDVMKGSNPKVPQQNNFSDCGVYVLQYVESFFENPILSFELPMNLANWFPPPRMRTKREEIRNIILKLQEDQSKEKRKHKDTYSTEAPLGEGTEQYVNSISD
SENP8 block-2 = inhibitors of human SENP8 protease. Q96LD8. inhibition, % at 10 µM. actives 1.2% (n = 330,000). purified SENP8, Z-RLRGG-aminoluciferin cleavage, luminescence. AID 2540; in the data active = inhibition above about 50%
SENP8 confirm = human SENP8 inhibition, confirmed. shares compounds with SENP7 block. Recombinant SENP8, Z-RLRGG-aminoluciferin luminescence, 60 min. inhibition, % at 12.5 µM. actives 40% (n = 6,200). AID 488912;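 active = mean inhibition across replicates above about 50%, limit read from the data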
SENP6 confirm = confirmation of human SENP6 protease inhibitors. shares compounds with SENP7 block. recombinant SENP6, Z-RLRGG-aminoluciferin luminescence. inhibition, % at 12.5 µM. actives 58% (n = 6,200). AID 488915
SENP7 confirm = human SENP7 inhibition, confirmed | shares compounds with SENP7 block | recombinant SENP7, Z-RLRGG-aminoluciferin luminescence, 40 min | inhibition, % at 12.5 µM | actives 69% (n = 6,200) | AID 488917
Casp3 SENP sel = selectivity test for SENP inhibitors: human caspase-3 inhibition | shares compounds with SENP7 block | purified caspase-3, Z-DEVD-aminoluciferin luminescence, 60 min | inhibition, % at 12.5 µM | actives 60% (n = 6,200);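 active = mean inhibition above about 50%, limit read from the data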;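 note: plate controls were enzyme with DMSO for no effect and wells without caspase-3 for full effect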
SENP luc ctr = counter-screen for SENP inhibitors: luminescence interference; inhibition, % at 12.5 µM; AID 488919; actives 39% (n = 6,200); shares compounds with SENP7 block; Pre-incubated SENP8/Z-RLRGG-aminoluciferin, luciferase luminescence interference;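 active = mean inhibition above about 50% when retested at one dose, limit read from the data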;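 note: plate controls were DMSO wells with completed reaction for no effect and substrate without enzyme for full effect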
Starred values were filed as active, the others as inactive; i = inactive; . = not tested or not shown.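 Rule for the calls, unless noted: active = mean inhibition above about 50% in the one-dose retest (limit read from the data); inactive = the rest.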

SMILES	SENP7 block	SENP8 block-1	SENP1 inh	SENP6 block	SENP8 block-2	SENP8 confirm	SENP6 confirm	SENP7 confirm	Casp3 SENP sel	SENP luc ctr
c1ccc(Nc2nc(-c3cccnc3)cs2)nc1	81*	4	3	88*	55*	17	35	88*	79*	16
O=C(/C=C/c1cccc(Cl)c1)Nc1ccncc1	-4	8	2	-2	-10	.	.	.	.	.
Cc1ccc(C(=O)Nc2sc3c(c2C(=O)O)CCCCC3)o1	91*	-423	-2	-15	97*	98*	100*	103*	98*	97*
O=C(Nc1nc2ccc(Cl)cc2s1)c1ccc(Br)o1	59*	-274	-7	53*	30	10	18	7	16	6
O=C(c1cc(-c2cccc(O)c2)on1)N1CCCC1	18	15	-5	50*	17	45	40	78*	70*	38
CC(C)C(=O)N1CCN(c2ccccc2NC(=O)c2ccco2)CC1	-9	10	2	103*	2	-7	-6	-7	2	3
CN(Cc1ccccc1)C(=O)COC(=O)CCNC(=O)c1ccccc1Cl	-1	13	0	-22	-2	.	.	.	.	.
CC(C)C1COC(c2cccc3ccccc23)=N1 (stereo unspecified)	92*	7	0	96*	89*	60*	92*	100*	85*	48
Cc1ccnc(Nc2nc(-c3ccccc3)cs2)c1	85*	14	1	90*	81*	13	64*	85*	44	-4
O=C(O)c1cccc(NC(=O)c2ccc(COc3ccc(Cl)cc3)cc2)c1	29	2	2	70*	53*	44	43	59*	8	15
c1cncc(-c2nc(-c3cccs3)cs2)c1	-1	-69	1	-3	-7	.	.	.	.	.
Oc1cc(CNC2CCCCC2)c(O)cc1CNC1CCCCC1	.	27	14	.	.	.	.	.	.	.
CCOC(=O)c1sc(NC(=O)c2ccccc2)cc1C	94*	-44	-2	93*	77*	57*	90*	100*	84*	39
Cc1ccc(N=Nc2c(N)n(-c3ccccc3)[nH]c2=O)cc1	82*	33	2	76*	54*	28	20	25	20	14
CCOc1cc(C2NN=C(c3ccccc3)S2)ccc1OCc1ccc(F)cc1 (stereo unspecified)	-12	-334	4	83*	50*	6	72*	94*	75*	70*
O=C(Nc1ccc(S(=O)(=O)N2CCCCCC2)cc1)c1[nH]ncc1[N+](=O)[O-]	41	10	1	75*	75*	-7	72*	90*	65*	78*
Cc1ccc(/C=N/NC(=O)c2ccoc2C)s1	85*	6	0	88*	74*	-3	77*	95*	93*	80*
c1csc(-c2nc(N3CCCCC3)no2)c1	61*	-289	0	66*	53*	-18	43	84*	52*	4
NC(=O)c1c(NC(=O)c2ccc([N+](=O)[O-])o2)sc2c1CCCC2	-4	-76	1	-15	-10	.	.	.	.	.
Cc1ccc(/C=C2\SC(=S)N(CCC(=O)NNC(=O)c3ccc(O)cc3)C2=O)cc1	-4	23	1	3	-8	.	.	.	.	.
O=C(c1cc([N+](=O)[O-])[nH]n1)N1CCSCC1	2	15	-2	-12	-5	.	.	.	.	.
Cc1nnc(SCC(=O)NC(C)(C)C)n1NCc1c(F)cccc1Cl	-6	13	3	-10	-7	.	.	.	.	.
CC(=O)Nc1cccc(-c2ccnc3c2CC(C)(C(=O)NCc2ccc(F)c(F)c2)O3)c1 (stereo unspecified)	.	14	3	.	.	.	.	.	.	.
COc1cc(Cn2c(N)c(C#N)c3nc4ccccc4nc32)cc(OC)c1	8	-295	-122	88*	23	5	8	12	5	7
COCCNC(=O)/C(C#N)=C/c1cccs1	0	14	6	-10	2	.	.	.	.	.
SMILES	SENP7 block	SENP8 block-1	SENP1 inh	SENP6 block	SENP8 block-2	SENP8 confirm	SENP6 confirm	SENP7 confirm	Casp3 SENP sel	SENP luc ctr
N#Cc1nnn(-c2ccc(Cl)cc2)c1N	-4	9	1	-5	-9	.	.	.	.	.
O=c1[nH]c(N2CCOCC2)cc2ccccc12	96*	-498	-59	91*	87*	46	76*	61*	37	7
O=c1[nH]c(N/N=C/c2ccc(O)cc2)nc2ccccc12	51*	-336	-128	75*	60*	44	62*	86*	81*	71*
COc1ccc2[nH]c3c(=O)n(Cc4ccc(C(=O)N5CCC(C(N)=O)CC5)cc4)c(=S)[nH]c3c2c1	57*	-300	1	69*	67*	73*	72*	87*	68*	41
Cc1ccc2nc(-c3cccc(NC(=O)c4ccco4)c3)[nH]c2c1	95*	-33	-1	92*	87*	2	93*	101*	89*	92*
NC(=O)C1CCN(C(=O)Nc2csc3ccccc23)CC1	0	1	1	-7	0	.	.	.	.	.
Cc1cc(NC(=O)c2ccc(C#N)cc2)on1	2	14	2	-12	-7	.	.	.	.	.
CC(C)Cc1cc(C(=O)Nc2ccc3c(c2)OCO3)no1	53*	9	4	66*	40	17	39	80*	60*	8
O=C(C1CCC(C(=O)N2CCc3ccccc32)CC1)N1CCc2ccccc21 (stereo unspecified)	4	4	-1	1	5	.	.	.	.	.
CC(=O)c1sc(NC(=O)c2cccc(C)c2)nc1C	63*	-13	-5	67*	47	43	61*	88*	78*	24
Cc1ccc(/C=C/c2nnc(-c3ccccc3)o2)cc1	6	-251	1	86*	76*	15	63*	89*	80*	23
Cc1cccc(C(=O)NNC(=O)c2ccc(Cl)cc2)c1O	31	1	2	55*	29	52*	48	77*	71*	62*
C/C(=N\OC(=O)c1ccc(C)cc1)c1sc(C)nc1C	77*	16	7	79*	62*	12	73*	92*	79*	57*
COc1ccc(C(=O)N2CCN(c3ccccc3Cl)CC2)cc1S(=O)(=O)NC1CC1	-11	6	4	4	2	.	.	.	.	.
